Measurements from different studies.
Each line is one published result; the experiments were not run side by side.
Target: Serine/threonine-protein kinase STK11 (STK11, Homo sapiens, UniProt Q15831)
Sequence (Q15831 1-433, as in one of the studies): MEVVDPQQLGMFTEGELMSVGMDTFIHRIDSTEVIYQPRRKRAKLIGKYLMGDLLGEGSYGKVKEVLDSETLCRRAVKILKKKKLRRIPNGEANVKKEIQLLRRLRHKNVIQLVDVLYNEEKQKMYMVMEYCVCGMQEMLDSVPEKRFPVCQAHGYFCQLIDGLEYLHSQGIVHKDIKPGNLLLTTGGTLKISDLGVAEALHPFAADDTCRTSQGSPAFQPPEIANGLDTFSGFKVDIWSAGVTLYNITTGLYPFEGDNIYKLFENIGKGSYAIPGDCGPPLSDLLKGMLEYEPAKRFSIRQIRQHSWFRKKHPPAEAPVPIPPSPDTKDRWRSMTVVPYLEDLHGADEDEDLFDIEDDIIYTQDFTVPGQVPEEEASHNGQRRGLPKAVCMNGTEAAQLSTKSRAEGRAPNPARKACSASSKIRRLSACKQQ

Structure (SMILES)	effect on	technique	concentration	remaining binding
O=C(c1ccc(Nc2ncc(Cl)c(-c3ccc(Cl)s3)n2)cc1)N1CCC(N2CCCC2)CC1	binding	competition with immobilised ligand	1 µM	7.2%
Cc1nc(C2CCN(C(=O)c3ccc(OC(F)(F)F)cc3N)CC2)c2ncc(N3CCN(C)CC3)cc2n1	cell-free assay	competition with immobilised ligand	1 µM	100%
c1cnn2ncc(-c3ccnc(N4CCC45COC5)n3)c2c1	binding	–	1 µM	84%
Cc1cc(NC(=O)c2cccc(S(F)(F)(F)(F)F)c2)cc(-n2ccn3nc(-c4cccnc4)cc23)c1	cell-free assay	competition with immobilised ligand	1 µM	100%
CC1CCCN1c1nccc(-c2cnn3ncccc23)n1 (stereo not drawn)	binding	–	1 µM	100%
COc1ncc2cc3ccccc3nc2c1C#N	cell-free assay	competition with immobilised ligand	5 µM	99%
O=C(O)c1cc(-c2ccc(C3CCNCC3)cc2)c2ccc(-c3ccc(C(F)(F)F)cc3)cc2c1	cell-free assay	competition with immobilised ligand	1 µM	100%
O=C(NCC1CCOCC1)c1n[nH]cc1NC(=O)c1c(F)cccc1F	binding	competition with immobilised ligand	1 µM	100%
Nc1c(C(=O)NCc2ccc(C(=O)NCCCC3CCCCC3)cc2)cnn1-c1ccccc1	cell-free assay	competition with immobilised ligand	0.1 µM	100%
O=C(NCCCN1CCOCC1)c1ccc(Nc2ncc(Cl)c(-c3ccc(Cl)s3)n2)cc1	binding	competition with immobilised ligand	1 µM	0%
C[C@@H]1CN(c2ccc3ncc(-c4ccc5[nH]nc(C6CC6)c5c4)n3n2)C[C@H](C)O1	binding	competition with immobilised ligand	50 nM	72%
O=C(O)[C@@H]1[C@@H](Cn2nnc3ccccc3c2=O)CC[C@H]1C(=O)c1ccc(OCCC2CCOCC2)cc1	cell-free assay	competition with immobilised ligand	1 µM	94%
C[C@@H](c1ccc(-n2cnc3c(N)ncnc32)cc1)N1CCc2nn(C)c(Cc3ccccc3)c2C1=O	binding	competition with immobilised ligand	0.1 µM	100%
COc1ccnn2ncc(-c3ccnc(N(C)C)n3)c12	binding	–	1 µM	91%
CC(C)(C)c1ccc(-c2nc(CBr)nn2-c2cccc(O)c2)cc1	cell-free assay	competition with immobilised ligand	10 µM	100%
CN(C)c1nccc(-c2cnc3ncccn23)n1	binding	–	1 µM	100%
O=C(c1ccc(Nc2ncc(Cl)c(-c3cc4ccccc4s3)n2)cc1)N1CCC(N2CCCC2)CC1	binding	competition with immobilised ligand	1 µM	1.6%
CS(=O)(=O)N1CCCC(NC(=O)[C@H](CCC2CCCCC2)NC(=O)c2ccc(CNc3ncnc4c3nnn4-c3ccccc3)cc2)C1 (stereo partly drawn)	cell-free assay	competition with immobilised ligand	0.1 µM	100%
CN(C)c1ncc(F)c(-c2cnn3ncccc23)n1	binding	–	1 µM	100%
CC(=O)C1=C(C)N(c2cccc(C(F)(F)F)c2)C(=O)N[C@@H]1c1ccc(C#N)nc1	cell-free assay	competition with immobilised ligand	1 µM	72.8%
C=CC(=O)N1CCC(C(=O)NCC(=O)N2CCN(c3nc(-c4cnc(N)nc4C(F)F)nc(N4CCOCC4)n3)CC2)CC1	binding	competition with immobilised ligand	1 µM	100%
C[C@@H]1CCN(c2nccc(-c3cnn4ncccc34)n2)C1	binding	–	1 µM	100%
N#Cc1ccccc1CSc1nnc2c(n1)[nH]c1ccccc12	binding	competition with immobilised ligand	10 µM	87%
COc1cnc(Nc2cccc(S(N)(=O)=O)c2)nc1N1CCN(c2ccccc2)C(=O)C1	binding	competition with immobilised ligand	1 µM	100%
